# ChEMBL document CHEMBL1152797, “Design and synthesis of 4-methoxyphenylacetic acid esters as 15-lipoxygenase inhibitors and SAR comparative studies of them” (Bioorg Med Chem, 2009)
# Activity calls are given as the source filed them. The rule behind the calls is not given here.
# Tested on: Glycine max
# Test: Inhibition of 15-lipoxygenase form soybean at 200 uM
row,SMILES,Activity
1,COc1ccc2c(c1)CCC(=O)C2,inactive
2,C=C1CCc2cc(OC)ccc2C1,inactive

# Target: not listed separately
# Test: Inhibition of human recombinant 15-lipoxygenase b
# Outline: (§1)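 Human recombinant 15-LO (a or b), expressed in E. coli, at 10 µg/mL final in 50 mM Tris–HCl, pH 7.2. Linoleic acid substrate at 134 µM final, 20 ± 1 °C, compounds in DMSO (1% final). Absorbance read at 234 nm over 60–120 s against an inhibitor-plus-substrate blank. Triplicates, at least six controls; IC50 interpolated linearly near 50% activity.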
row,SMILES,IC50 [µM]
1,CCCCCOC(=O)Cc1ccc(OC)cc1,11.7
2,CCOC(=O)Cc1ccc(OC)cc1,63.2

# Target: not listed separately
# Test: Inhibition of human recombinant 15-lipoxygenase a
# Outline: as §1
row,SMILES,IC50 [µM]
1,CCCCCOC(=O)Cc1ccc(OC)cc1,30.9
2,CCOC(=O)Cc1ccc(OC)cc1,56.7

# Target: not listed separately
# Test: Inhibition of 15-lipoxygenase form soybean
# Design: species or system Glycine max
row,SMILES,IC50 [µM]
1,COc1ccc(CC(=O)OC2CCCCC2)cc1,64
2,COc1ccc(CC(=O)OCC(C)C)cc1,88.1
3,C=CCc1ccc(OC)c(OC)c1 [METHYLEUGENOL],96.1
4,C=CCc1ccc(OC)cc1 [ESTRAGOLE],64.1
5,C=C(C)Cc1ccc(OC)cc1,137
6,C=C(CC)Cc1ccc(OC)cc1,145

# More lines, now with the values ahead:
row,IC50 [µM],SMILES
1,3.8,CCCCOC(=O)Cc1ccc(OC)cc1
2,56.5,COc1ccc(CC(=O)OC2CCCC2)cc1
3,38.2,C=CCc1ccc(O)c(OC)c1 [EUGENOL]
4,1.9,CCCCCOC(=O)Cc1ccc(OC)cc1
5,35.7,CCC(C)OC(=O)Cc1ccc(OC)cc1 (centres undefined)
6,32,CCOC(=O)Cc1ccc(OC)cc1
7,38.7,COc1ccc(CC(=O)OC(C)(C)C)cc1
8,34.4,COc1ccc(CC(=O)OC(C)C)cc1
9,11.6,CCCOC(=O)Cc1ccc(OC)cc1
10,33,CCC(=O)Cc1ccc(OC)cc1
11,56.2,COC(=O)Cc1ccc(OC)cc1
12,35,CCCCCCOC(=O)Cc1ccc(OC)cc1
